Each block holds one compound with its values, some of them ahead of it.
Legend:
[1] = target: T1, Nuclear receptor subfamily 1 group I member 3 (Mus musculus, UniProt O35627, H213A); assay: Effect on nuclear co-repressor receptor binding to mouse CAR H213A mutant […] at 10 uM by yeast two-hybrid assay; type: cell-based; conditions: read-out: Activity
Method in brief: (§1)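 Yeast two-hybrid: yeast expressing wild-type or mutant mouse CAR LBD plus SRC-1 or NCoR, selected on SD medium lacking Leu and Trp. Pooled colonies treated with DMSO or test chemical for 3.5 h. β-Galactosidase normalized to cell density. SRC-1 reference: wild-type + DMSO = 100. NCoR reference: 10 µM androstenol = 100. Mean ± SD, two independent determinations, each in triplicate.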

[2] = target: T2, Nuclear receptor subfamily 1 group I member 3 (Mus musculus, UniProt O35627, L212A); assay: Effect on nuclear co-repressor receptor binding to mouse CAR L212A mutant […] at 10 uM by yeast two-hybrid assay; type: cell-based; conditions: read-out: Activity; method in brief: as §1
T2 sequence (O35627 whole entry L212A): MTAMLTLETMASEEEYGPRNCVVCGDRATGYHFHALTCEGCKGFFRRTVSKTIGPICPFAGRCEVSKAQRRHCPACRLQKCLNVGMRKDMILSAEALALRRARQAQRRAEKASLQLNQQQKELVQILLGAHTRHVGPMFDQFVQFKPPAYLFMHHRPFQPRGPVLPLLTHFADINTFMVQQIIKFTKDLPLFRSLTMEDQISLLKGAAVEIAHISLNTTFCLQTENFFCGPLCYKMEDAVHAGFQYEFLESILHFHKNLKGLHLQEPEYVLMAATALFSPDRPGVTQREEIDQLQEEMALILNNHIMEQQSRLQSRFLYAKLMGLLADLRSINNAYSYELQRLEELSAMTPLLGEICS

[3] = target: T3, Nuclear receptor subfamily 1 group I member 3 (Mus musculus, UniProt O35627, F171L); assay: Enhancement of nuclear co-repressor receptor binding to mouse CAR F171L mutant […] at 10 uM by yeast two-hybrid assay; type: cell-based; method in brief: as §1
T3 sequence (O35627 whole entry F171L): as the sequence (O35627 whole entry L212A) above, with F171L, A212L counted along it

[4] = target: T4, Nuclear receptor subfamily 1 group I member 3 (Mus musculus, UniProt O35627, Y336A); conditions: HEK293, mouse, read-out: Activity
T4 sequence (O35627 whole entry Y336A): as the sequence (O35627 whole entry L212A) above, with A212L, Y336A counted along it

[5] = target: T4, Nuclear receptor subfamily 1 group I member 3; conditions: HEK293, mouse
[6] = target: T2, Nuclear receptor subfamily 1 group I member 3; assay: Decrease in mouse CAR L212A mutant activation expressed in HEK293 cells at 10 uM by mammalian one-hybrid assay; type: cell-based; conditions: read-out: Activity
Method in brief: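 GAL4 DBD fused to mouse CAR LBD (residues 118-358), wild type or point mutant, cotransfected with UASx4-tk-luc reporter and pCMVβ into HEK293 cells. Cells cultured with DMSO (0.1% v/v) or compound (final 1, 2 or 10 µM). Lysed 24 h post-transfection. Luciferase normalized to β-galactosidase, expressed relative to empty GAL4 vector (=1.0). Mean ± SD, three independent experiments.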

[7] = target: Nuclear receptor subfamily 1 group I member 3 (Mus musculus, UniProt O35627, I252L); conditions: HEK293, mouse
Nuclear receptor subfamily 1 group I member 3 (Mus musculus, UniProt O35627, I252L), sequence (O35627 whole entry I252L): as the sequence (O35627 whole entry L212A) above, with A212L, I252L counted along it

[8] = target: T1, Nuclear receptor subfamily 1 group I member 3; assay: Enhancement of nuclear co-repressor receptor binding to mouse CAR H213A mutant […] at 2 uM by yeast two-hybrid assay; type: cell-based; method in brief: as §1
[9] = target: Nuclear receptor subfamily 1 group I member 3 (Mus musculus, UniProt O35627, L353A); assay: Effect on steroid receptor coactivator 1 binding to mouse CAR L353A mutant […] at 2 uM by yeast two-hybrid assay; type: cell-based; conditions: read-out: Activity; method in brief: as §1
Nuclear receptor subfamily 1 group I member 3 (Mus musculus, UniProt O35627, L353A), sequence (O35627 whole entry L353A): as the sequence (O35627 whole entry L212A) above, with A212L, L353A counted along it

[10] = target: T1, Nuclear receptor subfamily 1 group I member 3; assay: Effect on steroid receptor co-activator 1 binding to mouse CAR H213A mutant […] at 2 uM by yeast two-hybrid assay; type: cell-based; conditions: read-out: Activity; method in brief: as §1
[11] = target: T5, Nuclear receptor subfamily 1 group I member 3 (Mus musculus, UniProt O35627, T350M); assay: Effect on steroid receptor coactivator 1 binding to mouse CAR T350M mutant […] at 2 uM by yeast two-hybrid assay; type: cell-based; conditions: read-out: Activity; method in brief: as §1
T5 sequence (O35627 whole entry T350M): as the sequence (O35627 whole entry L212A) above, with A212L, T350M counted along it

[12] = target: T5, Nuclear receptor subfamily 1 group I member 3; assay: Decrease in nuclear co-repressor receptor binding to mouse CAR T350M mutant […] at 2 uM by yeast two-hybrid assay; type: cell-based; conditions: read-out: Activity; method in brief: as §1
[13] = target: T2, Nuclear receptor subfamily 1 group I member 3; assay: Decrease in nuclear co-repressor receptor binding to mouse CAR L212A mutant […] at 2 uM by yeast two-hybrid assay; type: cell-based; conditions: read-out: Activity; method in brief: as §1
[14] = target: T3, Nuclear receptor subfamily 1 group I member 3; assay: Decrease in mouse CAR F171L mutant activation expressed in HEK293 cells at 2 uM by mammalian one-hybrid assay; type: cell-based; conditions: read-out: Activity
Method in brief: (§2)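 GAL4-DBD fused to mouse CAR LBD (residues 118-358), wild-type or point mutant, cotransfected with UASx4-tk-luc reporter and pCMVβ into HEK293 cells. Cells were exposed to final 1 µM, 2 µM or 10 µM test chemical, or 0.1% v/v DMSO, for 24 h after transfection. Luciferase was normalized to β-galactosidase and set against empty GAL4 vector (=1.0). Mean ± standard deviation, three independent experiments.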

[15] = target: T6, Nuclear receptor subfamily 1 group I member 3 (Mus musculus, UniProt O35627, T350A); assay: Decrease in steroid receptor coactivator 1 binding to mouse CAR T350A mutant […] at 2 uM by yeast two-hybrid assay; type: cell-based; conditions: read-out: Activity; method in brief: as §1
T6 sequence (O35627 whole entry T350A): as the sequence (O35627 whole entry L212A) above, with A212L, T350A counted along it

[16] = target: T6, Nuclear receptor subfamily 1 group I member 3; assay: Decrease in mouse CAR T350A mutant activation expressed in HEK293 cells at 2 uM by mammalian one-hybrid assay; type: cell-based; conditions: read-out: Activity; method in brief: as §2
[17] = target: Nuclear receptor subfamily 1 group I member 3 (Mus musculus, UniProt O35627, F171A); assay: Effect on nuclear co-repressor receptor binding to mouse CAR F171A mutant […] at 2 uM by yeast two-hybrid assay; type: cell-based; conditions: read-out: Activity; method in brief: as §1
Nuclear receptor subfamily 1 group I member 3 (Mus musculus, UniProt O35627, F171A), sequence (O35627 whole entry F171A): as the sequence (O35627 whole entry L212A) above, with F171A, A212L counted along it

[18] = target: Nuclear receptor subfamily 1 group I member 3 (Mus musculus, UniProt O35627, N175A); assay: Enhancement of steroid receptor co-activator 1 binding to mouse CAR N175A mutant […] at 2 uM by yeast two-hybrid assay; type: cell-based; method in brief: as §1
Nuclear receptor subfamily 1 group I member 3 (Mus musculus, UniProt O35627, N175A), sequence (O35627 whole entry N175A): as the sequence (O35627 whole entry L212A) above, with N175A, A212L counted along it

[19] = target: Nuclear receptor subfamily 1 group I member 3 (Mus musculus, UniProt O35627, L253F); assay: Decrease in steroid receptor coactivator 1 binding to mouse CAR L253F mutant […] at 2 uM by yeast two-hybrid assay; type: cell-based; conditions: read-out: Activity; method in brief: as §1
Nuclear receptor subfamily 1 group I member 3 (Mus musculus, UniProt O35627, L253F), sequence (O35627 whole entry L253F): as the sequence (O35627 whole entry L212A) above, with A212L, L253F counted along it

[20] = target: T6, Nuclear receptor subfamily 1 group I member 3; assay: Effect on nuclear co-repressor receptor binding to mouse CAR T350A mutant […] at 1 uM by yeast two-hybrid assay; type: cell-based; conditions: read-out: Activity
Method in brief: (§3)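 Yeast expressing wild-type or mutant mouse CAR LBD plus NCoR, selected on SD plates lacking leucine and tryptophan. Pooled colonies treated with DMSO or compound for 3.5 h. β-Galactosidase activity normalized to cell density. Reference is 10 µM androstenol (=100). Mean ± SD of two independent determinations, each in triplicate.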

[21] = target: Nuclear receptor subfamily 1 group I member 3 (Mus musculus, UniProt O35627, S251L); assay: Effect on nuclear co-repressor receptor binding to mouse CAR S251L mutant […] at 1 uM by yeast two-hybrid assay; type: cell-based; conditions: read-out: Activity; method in brief: as §3
Nuclear receptor subfamily 1 group I member 3 (Mus musculus, UniProt O35627, S251L), sequence (O35627 whole entry S251L): as the sequence (O35627 whole entry L212A) above, with A212L, S251L counted along it

[22] = target: T1, Nuclear receptor subfamily 1 group I member 3; assay: Effect on steroid receptor co-activator 1 binding to mouse CAR H213A mutant […] at 1 uM by yeast two-hybrid assay; type: cell-based; conditions: read-out: Activity
Method in brief: as §3, with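 “SRC-1,” for “NCoR,”, “wild-type CAR + SRC-1 with DMSO” for “10 µM androstenol”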

[23] = target: T6, Nuclear receptor subfamily 1 group I member 3; assay: Decrease in steroid receptor coactivator 1 binding to mouse CAR T350A mutant […] at 1 uM by yeast two-hybrid assay; type: cell-based; conditions: read-out: Activity
Method in brief: as §3, with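 “SRC-1,” for “NCoR,”, “wild-type CAR + SRC-1 with DMSO” for “10 µM androstenol”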

T1 sequence (O35627 whole entry H213A, the tested form may be a part): as the sequence (O35627 whole entry L212A) above, with A212L, H213A counted along it

activity at 10 µM [1]: < 50%
SMILES: COc1ccccc1CC(CC(=O)Cc1ccccc1)OC (stereo not drawn)

activity at 10 µM [2]: < 50%
Activity [3]: >= 50%
SMILES: COc1ccc(C(=O)CCCc2ccccc2)cc1

SMILES: C[C@]12CC[C@@H](O)C[C@@H]1CC[C@@H]1[C@@H]2CC[C@]2(C)C=CC[C@@H]12 [ANDROSTENOL]
inhibition at 10 µM [4]: < 50%
activity at 10 µM [5]: < 50%
inhibition at 10 µM [6]: 50%
activity at 10 µM [7]: < 50%

Activity [8]: > 150%
activity at 2 µM [9]: < 50%
activity at 2 µM [10]: < 50%
activity at 2 µM [11]: < 50%
inhibition at 2 µM [12]: ≥ 50%
inhibition at 2 µM [13]: ≥ 50%
inhibition at 2 µM [14]: 50%
inhibition at 2 µM [15]: ≥ 50%
inhibition at 2 µM [16]: < 50%
activity at 2 µM [17]: < 50%
Activity [18]: >= 50%
inhibition at 2 µM [19]: ≥ 50%
SMILES: Clc1ccccc1C(c1ccccc1)(c1ccccc1)n1ccnc1 [CLOTRIMAZOLE]

SMILES: Clc1cnc(Oc2ccc(Oc3ncc(Cl)cc3Cl)cc2)c(Cl)c1
activity at 1 µM [20]: < 50%
activity at 1 µM [21]: < 50%
activity at 1 µM [22]: < 50%
inhibition at 1 µM [23]: ≥ 50%
